Columns and labels:
[1] = Cytotoxicity against BALB/c mouse T cells after 48 hrs by MTT assay; type: cell-based, T-cell
Outline: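 Lymph node cells from female BALB/c mice, 6-8 weeks old and specific-pathogen-free, plated at 5 × 10⁵ cells/well with graded compound for 48 h. Medium was RPMI 1640 with 10% fetal calf serum and penicillin/streptomycin, at 37 °C under 5% CO₂. MTT (4 mg/mL in PBS) was added 4 h before the end. Formazan was dissolved in DMSO and read at OD540. CC50 is the concentration reducing viability to 50%.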

T-cell [2] = experiment: Selectivity index, ratio of CC50 for BALB/c mouse T cells to IC50 for immunosuppressive activity in BALB/c mouse T cells; type: functional
[3] = Immunosuppressive activity in BALB/c mouse T cells assessed as inhibition of anti-CD3/anti-CD28-stimulated cell proliferation after 72 hrs by MTT assay; type: functional, cell-based
Outline: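 Female BALB/c mouse lymph node cells, 5 × 10⁵/well, stimulated with anti-CD3/anti-CD28 alongside graded compound for 72 h. MTT (4 mg/mL in PBS) was added 4 h before harvest. Formazan was dissolved in DMSO and read at 540 nm.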

K562 = experiment: Cytotoxicity against human K562 cells after 48 hrs by MTT assay; type: functional, cell-based; details: K562, 48 h
Outline: (§1)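 Cells seeded at 5 × 10⁵ per well and exposed to a range of compound concentrations for 48 h. MTT (4 mg/mL in PBS) added 4 h before end of incubation. Medium replaced by DMSO to dissolve formazan, absorbance read at 540 nm. Value reported as IC₅₀.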

KB = experiment: Cytotoxicity against human KB cells after 48 hrs by MTT assay; type: functional, cell-based; outline: as §1
HepG2 = experiment: Cytotoxicity against human HepG2 cells after 48 hrs by MTT assay; type: functional, cell-based; details: HepG2, 48 h; outline: as §1
[4] = Cytotoxicity against human L02 cells after 48 hrs by MTT assay; type: cell-based; details: L02, 48 h; outline: as §1
T-cell [5] = experiment: Immunosuppressive activity in anti-CD3/anti-CD28-stimulated BALB/c mouse T cells assessed as early apoptotic cells at 1 uM after 48 hrs by FACS analysis; type: functional
Outline: (§2)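 Lymph node cells isolated from naive BALB/c mice, cultured with anti-CD3/anti-CD28 plus compound at 1, 2, 4 or 8 µM for 48 h. Cells were stained with Annexin V-FITC and propidium iodide and analysed by flow cytometry to give apoptotic, necrotic and viable fractions.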

T-cell [6] = experiment: Immunosuppressive activity in anti-CD3/anti-CD28-stimulated BALB/c mouse T cells assessed as late apoptotic cells at 1 uM after 48 hrs by FACS analysis; type: functional; outline: as §2
T-cell [7] = experiment: Immunosuppressive activity in anti-CD3/anti-CD28-stimulated BALB/c mouse T cells assessed as viable cells at 8 uM after 48 hrs by FACS analysis; type: functional; details: read-out: Activity; outline: as §2
T-cell [8] = experiment: Immunosuppressive activity in anti-CD3/anti-CD28-stimulated BALB/c mouse T cells assessed as non-viable necrotic cells at 2 uM after 48 hrs by FACS analysis; type: functional; outline: as §2
T-cell [9] = experiment: Immunosuppressive activity in anti-CD3/anti-CD28-stimulated BALB/c mouse T cells assessed as early apoptotic cells at 8 uM after 48 hrs by FACS analysis; type: functional; outline: as §2
[10] = Toxicity in po dosed BALB/c mouse; type: organism-based; details: in vivo
Outline: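 Acute oral toxicity in female SPF BALB/c mice, 6–8 weeks old, by OECD 425 up-and-down procedure. Food withheld 3–4 h before and 1–2 h after dosing. Animals dosed one at a time at 24 h intervals, dose raised after survival and lowered after death, four more dosed after reversal. 35 animals in total. LD₅₀ estimated by maximum likelihood with AOT425StatPgm.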

T-cell [11] = experiment: Immunosuppressive activity in anti-CD3/anti-CD28-stimulated BALB/c mouse T cells assessed as late apoptotic cells at 8 uM after 48 hrs by FACS analysis; type: functional; outline: as §2
T-cell [12] = experiment: Immunosuppressive activity in anti-CD3/anti-CD28-stimulated BALB/c mouse T cells assessed as non-viable necrotic cells at 8 uM after 48 hrs by FACS analysis; type: functional; outline: as §2
T-cell [13] = experiment: Immunosuppressive activity in anti-CD3/anti-CD28-stimulated BALB/c mouse T cells assessed as late apoptotic cells at 2 uM after 48 hrs by FACS analysis; type: functional; outline: as §2
T-cell [14] = experiment: Immunosuppressive activity in anti-CD3/anti-CD28-stimulated BALB/c mouse T cells assessed as induction of apoptosis after 48 hrs by FACS analysis; type: functional, cell-based; outline: as §2
T-cell [15] = experiment: Immunosuppressive activity in anti-CD3/anti-CD28-stimulated BALB/c mouse T cells assessed as early apoptotic cells at 2 uM after 48 hrs by FACS analysis; type: functional; outline: as §2
T-cell [16] = experiment: Immunosuppressive activity in anti-CD3/anti-CD28-stimulated BALB/c mouse T cells assessed as non-viable necrotic cells at 1 uM after 48 hrs by FACS analysis; type: functional; outline: as §2
T-cell [17] = experiment: Immunosuppressive activity in anti-CD3/anti-CD28-stimulated BALB/c mouse T cells assessed as early apoptotic cells at 4 uM after 48 hrs by FACS analysis; type: functional; outline: as §2
T-cell [18] = experiment: Immunosuppressive activity in anti-CD3/anti-CD28-stimulated BALB/c mouse T cells assessed as non-viable necrotic cells at 4 uM after 48 hrs by FACS analysis; type: functional; outline: as §2
T-cell [19] = experiment: Immunosuppressive activity in anti-CD3/anti-CD28-stimulated BALB/c mouse T cells assessed as late apoptotic cells at 4 uM after 48 hrs by FACS analysis; type: functional; outline: as §2
T-cell [20] = experiment: Immunosuppressive activity in anti-CD3/anti-CD28-stimulated BALB/c mouse T cells assessed as viable cells at 2 uM after 48 hrs by FACS analysis; type: functional; details: read-out: Activity; outline: as §2
T-cell [21] = experiment: Immunosuppressive activity in anti-CD3/anti-CD28-stimulated BALB/c mouse T cells assessed as viable cells at 1 uM after 48 hrs by FACS analysis; type: functional; details: read-out: Activity; outline: as §2
T-cell [22] = experiment: Immunosuppressive activity in anti-CD3/anti-CD28-stimulated BALB/c mouse T cells assessed as viable cells at 4 uM after 48 hrs by FACS analysis; type: functional; details: read-out: Activity; outline: as §2

Structure (SMILES): Cc1cccc(OC(=O)COc2cc(O)c3c(=O)cc(-c4ccccc4)oc3c2)c1C(=O)O
- CC50 at 48 h [1]: 298 µM
- Ratio CC50/IC50 (T-cell [2]): 8.02
- IC50 [3]: 37.2 µM

Structure (SMILES): O=C(COc1cc(O)c2c(=O)cc(-c3ccccc3)oc2c1)Oc1cccc(O)c1C(=O)O
- CC50 at 48 h [1]: 338 µM
- Ratio CC50/IC50 (T-cell [2]): 8.83
- IC50 [3]: 38.2 µM

Structure (SMILES): O=C(COc1cc(O)c2c(=O)cc(-c3ccccc3)oc2c1)Oc1cccc(F)c1C(=O)O
- CC50 at 48 h [1]: 319 µM
- Ratio CC50/IC50 (T-cell [2]): 7.91
- IC50 [3]: 40.3 µM

Structure (SMILES): O=C(COc1cc(O)c2c(=O)cc(-c3ccccc3)oc2c1)Oc1cccc(Br)c1C(=O)O
- CC50 at 48 h [1]: 388 µM
- Ratio CC50/IC50 (T-cell [2]): 9.28
- IC50 [3]: 41.7 µM

Structure (SMILES): COC(=O)c1ccc(Br)cc1OC(=O)COc1cc(O)c2c(=O)cc(-c3ccccc3)oc2c1
- CC50 at 48 h [1]: 326 µM
- Ratio CC50/IC50 (T-cell [2]): 18.54
- IC50 [3]: 17.6 µM

Structure (SMILES): COC(=O)c1ccccc1OC(=O)COc1cc(O)c2c(=O)cc(-c3ccccc3)oc2c1
- CC50 at 48 h [1]: 265 µM
- Ratio CC50/IC50 (T-cell [2]): 9.28
- IC50 [3]: 28.5 µM

Structure (SMILES): O=C(COc1cc(O)c2c(=O)cc(-c3ccccc3)oc2c1)Oc1cc(Cl)cc(Cl)c1C(=O)O
- CC50 at 48 h [1]: 345 µM
- Ratio CC50/IC50 (T-cell [2]): 7.92
- IC50 [3]: 43.6 µM

Structure (SMILES): O=c1[nH]cc(F)c(=O)[nH]1 [FLUOROURACIL]
- IC50 (K562): 38 µM
- IC50 (KB): 2.16 µM
- IC50 (HepG2): 2.78 µM
- IC50 [4]: 56 µM

Structure (SMILES): COC(=O)c1ccc(C)cc1OC(=O)COc1cc(O)c2c(=O)cc(-c3ccccc3)oc2c1
- CC50 at 48 h [1]: 250 µM
- Ratio CC50/IC50 (T-cell [2]): 8.04
- IC50 [3]: 31.1 µM

Structure (SMILES): COC(=O)c1cc(Cl)ccc1OC(=O)COc1cc(O)c2c(=O)cc(-c3ccccc3)oc2c1
- CC50 at 48 h [1]: > 436 µM
- Ratio CC50/IC50 (T-cell [2]): >116.57
- IC50 [3]: 3.74 µM

Structure (SMILES): COC(=O)c1cc(Br)ccc1OC(=O)COc1cc(O)c2c(=O)cc(-c3ccccc3)oc2c1
- CC50 at 48 h [1]: > 450 µM
- Activity (T-cell [5]): 3.79%
- IC50 (K562): 0.47 µM
- Activity (T-cell [6]): 15.66%
- viability at 8 µM (T-cell [7]): 50.1%
- IC50 (KB): 0.79 µM
- Activity (T-cell [8]): 3.61%
- Activity (T-cell [9]): 1.56%
- LD50 [10]: 738 mg/kg
- Activity (T-cell [11]): 40.95%
- Activity (T-cell [12]): 7.41%
- Ratio CC50/IC50 (T-cell [2]): >576.92
- IC50 [3]: 0.78 µM
- Activity (T-cell [13]): 30.09%
- Activity (T-cell [14]): Dose-dependent effect
- Activity (T-cell [15]): 2.12%
- IC50 (HepG2): 0.61 µM
- IC50 [4]: 274 µM
- Activity (T-cell [16]): 3.56%
- Activity (T-cell [17]): 3.14%
- Activity (T-cell [18]): 3.69%
- Activity (T-cell [19]): 38.7%
- viability at 2 µM (T-cell [20]): 64.2%
- viability at 1 µM (T-cell [21]): 77%
- viability at 4 µM (T-cell [22]): 54.5%

Structure (SMILES): COC(=O)c1cc(C)ccc1OC(=O)COc1cc(O)c2c(=O)cc(-c3ccccc3)oc2c1
- CC50 at 48 h [1]: 306 µM
- Ratio CC50/IC50 (T-cell [2]): 11.93
- IC50 [3]: 25.7 µM

Structure (SMILES): O=c1cc(-c2ccccc2)oc2cc(O)cc(O)c12 [CHRYSIN]
- CC50 at 48 h [1]: 428 µM
- Ratio CC50/IC50 (T-cell [2]): 9.7
- IC50 [3]: 44.2 µM

Structure (SMILES): COC(=O)c1cc(F)ccc1OC(=O)COc1cc(O)c2c(=O)cc(-c3ccccc3)oc2c1
- CC50 at 48 h [1]: 389 µM
- Ratio CC50/IC50 (T-cell [2]): 50.08
- IC50 [3]: 6.82 µM

Structure (SMILES): O=C(COc1cc(O)c2c(=O)cc(-c3ccccc3)oc2c1)Oc1c(Cl)cccc1C(=O)O
- CC50 at 48 h [1]: 366 µM
- Ratio CC50/IC50 (T-cell [2]): 9.45
- IC50 [3]: 38.7 µM

Structure (SMILES): O=C(COc1cc(O)c2c(=O)cc(-c3ccccc3)oc2c1)Oc1cc(Br)cc(Br)c1C(=O)O
- CC50 at 48 h [1]: 398 µM
- Ratio CC50/IC50 (T-cell [2]): 8.69
- IC50 [3]: 45.7 µM

Structure (SMILES): O=C(COc1cc(O)c2c(=O)cc(-c3ccccc3)oc2c1)Oc1c(Br)cccc1C(=O)O
- CC50 at 48 h [1]: 379 µM
- Ratio CC50/IC50 (T-cell [2]): 9.31
- IC50 [3]: 40.6 µM

Structure (SMILES): O=C(COc1cc(O)c2c(=O)cc(-c3ccccc3)oc2c1)Oc1cccc(Cl)c1C(=O)O
- CC50 at 48 h [1]: 366 µM
- Ratio CC50/IC50 (T-cell [2]): 9.39
- IC50 [3]: 38.9 µM

Structure (SMILES): COC(=O)c1ccc(Cl)cc1OC(=O)COc1cc(O)c2c(=O)cc(-c3ccccc3)oc2c1
- CC50 at 48 h [1]: 265 µM
- Ratio CC50/IC50 (T-cell [2]): 21.43
- IC50 [3]: 12.4 µM

Structure (SMILES): COC(=O)c1cccc(OC)c1OC(=O)COc1cc(O)c2c(=O)cc(-c3ccccc3)oc2c1
- CC50 at 48 h [1]: 196 µM
- Ratio CC50/IC50 (T-cell [2]): 5.34
- IC50 [3]: 36.8 µM

Structure (SMILES): Cc1cccc(C(=O)O)c1OC(=O)COc1cc(O)c2c(=O)cc(-c3ccccc3)oc2c1
- CC50 at 48 h [1]: 299 µM
- Ratio CC50/IC50 (T-cell [2]): 7.65
- IC50 [3]: 39.1 µM

Structure (SMILES): COC(=O)c1cc(O)ccc1OC(=O)COc1cc(O)c2c(=O)cc(-c3ccccc3)oc2c1
- CC50 at 48 h [1]: 263 µM
- Ratio CC50/IC50 (T-cell [2]): 8.94
- IC50 [3]: 29.5 µM

Reference: ChEMBL document CHEMBL1649396, “Synthesis, biological evaluation of chrysin derivatives as potential immunosuppressive agents” (Eur J Med Chem, 2011)
